The target of test [1] is Tyrosine-protein kinase BTK (Homo sapiens, UniProt Q06187). Kind of test: Inhibition of human recombinant full length N-terminal His tagged BTK expressed in baculovirus infected Sf9 cells using poly (Glu,Tyr) 4:1 as substrate measured after 60 mins in presence of ATP by ADP-Glo kinase assay.
Test [2] relates to Raji. The test can be described thus: Antiproliferative activity against human Raji cells at 40 uM measured after 72 hrs by CCK-8 assay relative to control. Format: functional. The note with it: Homo sapiens, Raji, 72 h. The method, boiled down: (§1)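 Ramos or Raji cells in RPMI-1640 with 10% FBS and 1% penicillin-streptomycin at 37 °C, 5% CO2. Seeded at 2000–3000 cells/well one day before compound addition. Exposure 72 h, then CCK-8 with absorbance at 450 nm. […] Single-point inhibition at 40 µM reported as mean ± standard deviation.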

Test [3] relates to Ramos. Kind of test: Antiproliferative activity against human Ramos cells at 40 uM measured after 72 hrs by CCK-8 assay relative to control. Format: functional. The conditions noted are these: Homo sapiens, Ramos, 72 h. The procedure, abridged:
as §1

Test [4] relates to Ramos. Kind of test: Antiproliferative activity against human Ramos cells measured after 72 hrs by CCK-8 assay. It is filed as functional, cell-based. The method, boiled down:
as §1

Test [5] deals with Raji. Kind of test: Antiproliferative activity against human Raji cells measured after 72 hrs by CCK-8 assay. Format: functional, cell-based. The method, boiled down:
as §1

Sequence of Tyrosine-protein kinase BTK (Q06187 whole entry): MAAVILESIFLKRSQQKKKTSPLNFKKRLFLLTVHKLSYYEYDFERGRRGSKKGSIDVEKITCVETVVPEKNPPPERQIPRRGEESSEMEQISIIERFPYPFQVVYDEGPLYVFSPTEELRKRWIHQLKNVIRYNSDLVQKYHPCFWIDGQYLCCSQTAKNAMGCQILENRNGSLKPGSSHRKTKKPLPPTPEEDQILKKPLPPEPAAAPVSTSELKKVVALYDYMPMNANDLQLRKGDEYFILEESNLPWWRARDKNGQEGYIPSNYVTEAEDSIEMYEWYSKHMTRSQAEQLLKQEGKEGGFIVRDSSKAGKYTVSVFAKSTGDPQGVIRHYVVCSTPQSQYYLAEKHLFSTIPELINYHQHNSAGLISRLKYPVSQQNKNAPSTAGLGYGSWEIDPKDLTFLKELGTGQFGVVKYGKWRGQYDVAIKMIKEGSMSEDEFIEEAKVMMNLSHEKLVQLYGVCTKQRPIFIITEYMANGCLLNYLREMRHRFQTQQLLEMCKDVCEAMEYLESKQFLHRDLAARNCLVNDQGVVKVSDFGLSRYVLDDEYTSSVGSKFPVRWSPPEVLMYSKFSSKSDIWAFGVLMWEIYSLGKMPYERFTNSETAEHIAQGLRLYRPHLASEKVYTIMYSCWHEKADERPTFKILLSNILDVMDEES

In the case of `CN1CCN(c2ccc(Nc3nc(-c4cccc(NC(=O)[C@H]5CC[C@H](C)CC5)c4)sc3C(N)=O)cc2)CC1`, the IC50 in test [1] stood at 0.105 µM. Also, the results for the inhibition at 40 µM in test [2] and in test [3] were 22.4% and 55%, respectively.
`CCOC(=O)c1sc(-c2cccc(NC(=O)c3ccc(F)c(Cl)c3)c2)nc1Nc1ccc(N2CCN(C)CC2)cc1`: the results for the inhibition at 40 µM in test [2] and in test [3] were 20.7% and 72.5%, respectively. The same molecule returned an IC50 in test [4] of 29.2 µM.
As to `CCOC(=O)c1sc(-c2cccc(NC(=O)c3ccco3)c2)nc1Nc1ccc(N2CCN(C)CC2)cc1`, the IC50 in test [1] was 0.161 µM; in test [5], 15.1 µM. The inhibition at 40 µM in test [2] amounted to 87.6%; in test [3], 50.2%.
Regarding `CNC(=O)c1sc(-c2cccc(NC(=O)c3ccc(C(C)(C)C)cc3)c2)nc1Nc1ccc(N2CCOCC2)cc1`, the IC50 in test [1] stood at 8.53 µM; in test [5] it was 8.96 µM; in test [4], 34.1 µM. The inhibition at 40 µM is 94% in test [2] and 65.8% in test [3].
In the case of `CCOC(=O)c1sc(-c2cccc(NC(=O)c3ccc(C(F)(F)F)cc3)c2)nc1Nc1ccc(N2CCN(C)CC2)cc1`, the results for the inhibition at 40 µM in test [2] and in test [3] were 33% and 18.4%, respectively.
As for `CN1CCN(c2ccc(Nc3nc(-c4cccc(NC(=O)c5ccco5)c4)sc3C(N)=O)cc2)CC1`, the IC50 in test [1] amounted to 0.073 µM; in test [5], 37.4 µM; in test [4], 19.7 µM. For the same molecule, the inhibition at 40 µM worked out at 84.3% in test [2] and 96.7% in test [3].
`CCOC(=O)c1sc(-c2cccc(NC(=O)c3ccc(C(C)(C)C)cc3)c2)nc1Nc1ccc(C(=O)N2CCOCC2)cc1`: the inhibition at 40 µM in test [2] was 13.2%; in test [3] it was 82.6%. In test [4], the midpoint of inhibition, the IC50, lay at 25.2 µM.
With `CN1CCN(c2ccc(Nc3nc(-c4cccc(NC(=O)c5ccc(C(F)(F)F)cn5)c4)sc3C(N)=O)cc2)CC1`, the half-inhibitory concentration (IC50) in test [1] is 0.637 µM; in test [5] it was 24.5 µM; in test [4] it was 19.8 µM. For the same molecule, the inhibition at 40 µM in test [2] is 84.6%; in test [3], 96.6%.
For `CC(C)(C)c1ccc(C(=O)Nc2cccc(-c3nc(Nc4ccc(C(=O)N5CCOCC5)cc4)c(C(N)=O)s3)c2)cc1`, the half-inhibitory concentration (IC50) turned out to be 0.333 µM in test [1] and 28.4 µM in test [4]. The inhibition at 40 µM in test [2] was found to be 33.4%; in test [3] it was 85.2%.
As to `CCOC(=O)c1sc(-c2cccc(NC(=O)c3ccc(N(C)C)cc3)c2)nc1Nc1ccc(N2CCOCC2)cc1`, the IC50 in test [1] came to 4.2 µM. In addition, the inhibition at 40 µM in test [2] was 7.96%; in test [3], 12.3%.
In the case of `CN1CCN(c2ccc(Nc3nc(-c4cccc(NC(=O)c5ccccc5)c4)sc3C(=O)O)cc2)CC1`, the inhibition at 40 µM in test [2] came out at 11.9%; in test [3], 26.3%.
`CCOC(=O)c1sc(-c2cccc(NC(=O)c3ccc(C(C)(C)C)cc3)c2)nc1Nc1ccc(N2CCN(C)CC2)cc1`: the inhibition at 40 µM was 4.22% in test [2] and 21.2% in test [3].
Turning to `CCOC(=O)c1sc(-c2cccc(NC(=O)c3ccc(C#N)cc3)c2)nc1Nc1ccc(N2CCN(C)CC2)cc1`, the half-inhibitory concentration (IC50) in test [1] was found to be 5.17 µM; in test [5], 14 µM; in test [4], 4.28 µM. Also, the results for the inhibition at 40 µM in test [2] and in test [3] were 79.1% and 97.5%, respectively.
Regarding `CCOC(=O)c1sc(-c2cccc(NC(=O)c3ccc(C(F)(F)F)cn3)c2)nc1Nc1ccc(N2CCN(C)CC2)cc1`, the inhibition at 40 µM in test [2] was 20.8%; in test [3], 19%.
In the case of `CN1CCN(c2ccc(Nc3nc(-c4cccc(NC(=O)c5ccc(Cl)cc5)c4)sc3C(=O)O)cc2)CC1`, the IC50 turned out to be 0.134 µM in test [1], 7.02 µM in test [5] and 23.3 µM in test [4]. Moreover, the results for the inhibition at 40 µM in test [2] and in test [3] were 90.9% and 71.6%, respectively.
For the molecule `O=C(Nc1cccc(-c2nc(Nc3ccc(N4CCOCC4)cc3)c(C(=O)O)s2)c1)c1ccc(C(F)(F)F)cc1`, the IC50 was 38.1 µM in test [1] and 29.5 µM in test [4]. The inhibition at 40 µM in test [2] stood at 18.8%; in test [3], 77.4%.
As to `CN1CCN(c2ccc(Nc3nc(-c4cccc(NC(=O)c5ccc(C(F)(F)F)cc5)c4)sc3C(N)=O)cc2)CC1`, the half-inhibitory concentration (IC50) in test [1] was 0.206 µM; in test [5], 3.21 µM; in test [4] it was 1.58 µM. Also, the figures for the inhibition at 40 µM in test [2] and in test [3] were 91.8% and 97.8%, respectively.
As for `CCOC(=O)c1sc(-c2cccc(NC(=O)c3ccc(Cl)cc3)c2)nc1Nc1ccc(N2CCN(C)CC2)cc1`, the inhibition at 40 µM was determined as 24.3% in test [2] and 46.9% in test [3].
On to `CN1CCN(c2ccc(Nc3nc(-c4cccc(NC(=O)c5ccccc5F)c4)sc3C(=O)O)cc2)CC1`, for which the IC50 in test [1] stood at 21.9 µM; in test [5] it was 13.9 µM; in test [4] it was 6.3 µM. In addition, the inhibition at 40 µM came out at 86.8% in test [2] and 93.3% in test [3].
Take `CC(C)(C)c1ccc(C(=O)Nc2cccc(-c3nc(Nc4ccc(N5CCOCC5)cc4)c(C(N)=O)s3)c2)cc1`: in test [1], the IC50 worked out at 2.23 µM. The inhibition at 40 µM in test [2] is 4.42%; in test [3], 5.57%.
As to `CN1CCN(c2ccc(Nc3nc(-c4cccc(NC(=O)c5ccc(F)c(Cl)c5)c4)sc3C(=O)O)cc2)CC1`, the IC50 in test [5] worked out at 8.74 µM; in test [4] it was 5.6 µM. The inhibition at 40 µM amounted to 87.9% in test [2] and 98.6% in test [3].
Turning to `CN(C)c1ccc(C(=O)Nc2cccc(-c3nc(Nc4ccc(N5CCOCC5)cc4)c(C(=O)O)s3)c2)cc1`, the concentration for half-maximal inhibition (IC50) came to 21 µM in test [1] and 24.5 µM in test [4]. For the same molecule, the results for the inhibition at 40 µM in test [2] and in test [3] were 24.4% and 74.4%, respectively.
Take `CN1CCN(c2ccc(Nc3nc(-c4cccc(NC(=O)c5cccc(F)c5)c4)sc3C(=O)O)cc2)CC1`: the results for the IC50 in test [1], in test [5] and in test [4] were 27.8 µM, 35.1 µM and 14 µM, respectively. For the same molecule, the figures for the inhibition at 40 µM in test [2] and in test [3] were 76.3% and 82.7%, respectively.
As for `CCOC(=O)c1sc(-c2cccc(NC(=O)c3ccc(C(C)(C)C)cc3)c2)nc1Nc1ccc(N2CCOCC2)cc1`, the inhibition at 40 µM in test [2] is 6.21%; in test [3] it was 14%.
For `CCOC(=O)c1sc(-c2cccc(NC(=O)[C@H]3CC[C@H](C)CC3)c2)nc1Nc1ccc(N2CCN(C)CC2)cc1`, the inhibition at 40 µM in test [2] came to 26.1%; in test [3], 19.9%.
Turning to `CCOC(=O)c1sc(-c2cccc(NC(=O)c3ccc(C(F)(F)F)cc3)c2)nc1Nc1ccc(N2CCOCC2)cc1`, the IC50 in test [1] was 2.42 µM. In addition, the inhibition at 40 µM in test [2] stood at 5.44%; in test [3], 21.8%.
For `CCOC(=O)c1sc(-c2cccc(NC(=O)c3cccc(F)c3)c2)nc1Nc1ccc(N2CCN(C)CC2)cc1`, the IC50 in test [1] is 19.2 µM; in test [5], 21.2 µM; in test [4] it was 12.8 µM. The inhibition at 40 µM in test [2] was 82.8%; in test [3], 85.2%.
Take `NC(=O)c1sc(-c2cccc(NC(=O)c3ccc(F)cc3)c2)nc1Nc1ccc(C(=O)N2CCOCC2)cc1`: the figures for the concentration for half-maximal inhibition (IC50) in test [1], in test [5] and in test [4] were 0.733 µM, 35.4 µM and 13 µM, respectively. Also, the inhibition at 40 µM in test [2] worked out at 82.5%; in test [3] it was 91.5%.
`NC(=O)c1sc(-c2cccc(NC(=O)c3ccc(F)cc3)c2)nc1Nc1ccc(N2CCOCC2)cc1`: in test [1], the IC50 amounted to 0.258 µM. For the same molecule, the inhibition at 40 µM in test [2] was 9.92%; in test [3], 3.53%.
On to `CCOC(=O)c1sc(-c2cccc(NC(=O)c3ccc(C(F)(F)F)cc3)c2)nc1Nc1ccc(C(=O)N2CCOCC2)cc1`, for which the results for the inhibition at 40 µM in test [2] and in test [3] were 6.06% and 49.9%, respectively.
`CCOC(=O)c1sc(-c2cccc(NC(=O)c3ccc(F)cc3)c2)nc1Nc1ccc(C(=O)N2CCOCC2)cc1`: the inhibition at 40 µM worked out at 37.3% in test [2] and 31.1% in test [3].
With `CC(C)(C)c1ccc(C(=O)Nc2cccc(-c3nc(Nc4ccc(N5CCOCC5)cc4)c(C(=O)O)s3)c2)cc1`, the concentration for half-maximal inhibition (IC50) in test [1] came to 5.32 µM; in test [5], 5.74 µM; in test [4], 4.37 µM. Also, the inhibition at 40 µM in test [2] was determined as 93.8%; in test [3] it was 94.3%.
For the molecule `CN1CCN(c2ccc(Nc3nc(-c4cccc(NC(=O)c5ccc(C(C)(C)C)cc5)c4)sc3C(N)=O)cc2)CC1`, the 50% inhibitory concentration (IC50) in test [1] is 5.25 µM; in test [4] it was 8.6 µM. Further, the inhibition at 40 µM amounted to 12.1% in test [2] and 80.1% in test [3].
Regarding `CCOC(=O)c1sc(-c2cccc(NC(=O)c3ccccc3)c2)nc1Nc1ccc(N2CCN(C)CC2)cc1`, the IC50 worked out at 37.1 µM in test [1] and 24.8 µM in test [4]. In addition, the inhibition at 40 µM came to 42% in test [2] and 77.1% in test [3].
Turning to `CC(C)NC(=O)c1sc(-c2cccc(NC(=O)c3ccc(C(C)(C)C)cc3)c2)nc1Nc1ccc(N2CCOCC2)cc1`, the 50% inhibitory concentration (IC50) in test [1] amounted to 62.8 µM. The values for the inhibition at 40 µM in test [2] and in test [3] were 6.39% and 27.9%, respectively.
For the molecule `CCOC(=O)c1sc(-c2cccc(NC(=O)c3ccc(F)cc3)c2)nc1Nc1ccc(N2CCOCC2)cc1`, the inhibition at 40 µM came to 25.8% in test [2] and 3.96% in test [3].
With `CN1CCN(c2ccc(Nc3nc(-c4cccc(NC(=O)c5cccc(F)c5)c4)sc3C(N)=O)cc2)CC1`, the values for the inhibition at 40 µM in test [2] and in test [3] were 2.78% and 16.2%, respectively.
Take `CCOC(=O)c1sc(-c2cccc(NC(=O)c3ccc(F)cc3)c2)nc1Nc1ccc(N2CCN(C)CC2)cc1`: the figures for the inhibition at 40 µM in test [2] and in test [3] were 16.8% and 3.53%, respectively.
As to `NC(=O)c1sc(-c2cccc(NC(=O)c3ccc(C(F)(F)F)cc3)c2)nc1Nc1ccc(N2CCOCC2)cc1`, in test [1], the IC50 came out at 6.75 µM. In addition, the inhibition at 40 µM in test [2] came to 7.48%; in test [3] it was 25.2%.
